According to ChEMBL document CHEMBL3297668, “Synthesis of truncated analogues of preptin-(1–16), and investigation of their ability to stimulate osteoblast proliferation” (Bioorg Med Chem, 2014):
Activity calls are given as the source filed them. The calls are words filed in the database; no cut-off is given here. Where a SMILES comes first, the peptide text is derived from it.

test system: Osteoblast; assay: Stimulation of proliferation of foetal rat osteoblasts at 10 '-10 to 10 '-8 M after 18 to 24 hrs by [3H]-thymidine incorporation assay relative to control; assay type: functional, cell-based
Procedure, shortened: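 Osteoblasts from 20-day fetal rat calvariae (collagenase digests 3 and 4) were expanded in FBS medium with ascorbate-2-phosphate, seeded at 2.5 × 10⁴ cells/well in 5% FBS/MEM for 24 h, then growth-arrested 24 h in 0.1% BSA/5 µg/mL ascorbate-2-phosphate. Peptide treatment 24 h, with [³H]-thymidine pulse over the final 6 h. Result expressed as treatment/vehicle ratio. 6 wells/group, 3–4 experiments, ANOVA with Dunnett's test.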

Compound	Activity
CC(=O)N[C@@H](CC(=O)O)C(=O)N[C@H](C(=O)N[C@@H](CO)C(=O)N[C@H](C(N)=O)[C@@H](C)O)C(C)C (Ac-DVST-NH2)	inactive
CC(=O)N[C@@H](CC(=O)O)C(=O)N[C@H](C(=O)N[C@@H](CO)C(=O)N[C@H](C(=O)O)[C@@H](C)O)C(C)C (Ac-DVST-OH)	inactive
CC(=O)N[C@@H](Cc1ccccc1)C(=O)N1CCC[C@H]1C(=O)N[C@@H](CCCNC(=N)N)C(=O)N[C@@H](Cc1ccc(O)cc1)C(N)=O (Ac-FPRY-NH2)	Active
CC(=O)N[C@@H](Cc1ccccc1)C(=O)N1CCC[C@H]1C(=O)N[C@@H](CCCNC(=N)N)C(=O)N[C@@H](Cc1ccc(O)cc1)C(=O)O (Ac-FPRY-OH)	inactive
CC(C)[C@H](NC(=O)[C@@H](N)CC(=O)O)C(=O)N[C@@H](CO)C(=O)N[C@H](C(N)=O)[C@@H](C)O (H-DVST-NH2)	inactive
CC(C)[C@H](NC(=O)[C@@H](N)CC(=O)O)C(=O)N[C@@H](CO)C(=O)N[C@H](C(=O)O)[C@@H](C)O (H-DVST-OH)	inactive
N=C(N)NCCC[C@H](NC(=O)[C@@H]1CCCN1C(=O)[C@@H](N)Cc1ccccc1)C(=O)N[C@@H](Cc1ccc(O)cc1)C(N)=O (H-FPRY-NH2)	inactive
N=C(N)NCCC[C@H](NC(=O)[C@@H]1CCCN1C(=O)[C@@H](N)Cc1ccccc1)C(=O)N[C@@H](Cc1ccc(O)cc1)C(=O)O (H-FPRY-OH)	inactive
Ac-DVSTSQAV-NH2	inactive
Ac-DVSTSQAV-OH	inactive
Ac-DVSTSQAVLPDD-NH2	inactive
Ac-DVSTSQAVLPDD-OH	inactive
Ac-DVSTSQAVLPDDFPRY-NH2	Active
Ac-DVSTSQAVLPDDFPRY-OH	inactive
Ac-LPDDFPRY-NH2	inactive
Ac-LPDDFPRY-OH	inactive
Ac-SQAVLPDDFPRY-NH2	inactive
Ac-SQAVLPDDFPRY-OH	inactive
H-DVSTSQAV-OH	Active
H-DVSTSQAVLPDD-NH2	inactive
H-DVSTSQAVLPDD-OH	inactive
H-DVSTSQAVLPDDFPRY-NH2	inactive
H-DVSTSQAVLPDDFPRY-OH	Active
H-LPDDFPRY-NH2	inactive
H-LPDDFPRY-OH	inactive
H-SQAVLPDDFPRY-NH2	inactive
H-SQAVLPDDFPRY-OH	inactive

test system: Osteoblast; assay: Stimulation of differentiation of rat osteoblasts assessed as increase in mineralized bone nodules at 10 '-9 M after 3 weeks using Von Kossa staining by bone nodule formation assay relative to control; assay type: functional, cell-based
Procedure, shortened: (§1)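 Primary osteoblasts from 20-day fetal rat calvariae (sequential collagenase digests 3 and 4) plated at 5 × 10⁴ cells/well in αMEM/10% FBS plus ascorbate-2-phosphate. At confluence (~3 days), medium switched to MEM/15% FBS with 50 µg/mL L-ascorbic acid-2-phosphate and 10 mM β-glycerophosphate, plus peptide; medium and peptide renewed twice weekly. Dexamethasone positive control. At 21 days, fixed in 10% neutral buffered formalin, Von Kossa stained, mineralized area quantified by image analysis.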

Compound	Activity
H-DVSTSQAV-OH	Active

test system: Osteoblast; assay: Stimulation of differentiation of rat osteoblasts assessed as increase in mineralized bone nodules at 10 '-10 to 10 '-9 M after 3 weeks using Von Kossa staining by bone nodule formation assay relative to control; assay type: functional, cell-based; procedure, shortened: as §1

Compound	Activity
CC(=O)N[C@@H](Cc1ccccc1)C(=O)N1CCC[C@H]1C(=O)N[C@@H](CCCNC(=N)N)C(=O)N[C@@H](Cc1ccc(O)cc1)C(N)=O (Ac-FPRY-NH2)	inactive
